Reference: ChEMBL document CHEMBL4706494, “Design, synthesis characterization and biological evaluation of novel multi-isoform ALDH inhibitors as potential anticancer agents” (Eur J Med Chem, 2020)
Active and inactive are the calls of the source. The rule behind the calls is not given here.

What was measured:
[1] = target: T1, Aldehyde dehydrogenase, dimeric NADP-preferring (Homo sapiens, UniProt P30838); assay: Inhibition of ALDH3A1 (unknown origin) assessed as NADH formation using 4-nitrobenzaldehyde as substrate
T1 sequence (P30838 whole entry): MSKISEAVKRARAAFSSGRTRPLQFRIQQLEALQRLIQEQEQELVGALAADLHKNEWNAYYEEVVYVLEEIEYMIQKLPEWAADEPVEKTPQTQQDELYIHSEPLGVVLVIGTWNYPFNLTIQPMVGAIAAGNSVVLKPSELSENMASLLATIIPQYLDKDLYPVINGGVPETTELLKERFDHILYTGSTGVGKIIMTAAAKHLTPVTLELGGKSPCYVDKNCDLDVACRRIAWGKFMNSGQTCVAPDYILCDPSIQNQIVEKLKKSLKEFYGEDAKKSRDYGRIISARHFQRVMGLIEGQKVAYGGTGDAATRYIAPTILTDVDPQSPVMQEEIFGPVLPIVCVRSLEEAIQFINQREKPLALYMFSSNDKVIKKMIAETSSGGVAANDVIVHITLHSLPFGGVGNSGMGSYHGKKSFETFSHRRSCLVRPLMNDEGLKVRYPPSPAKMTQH
Procedure, shortened: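 Protein at 0.2 µg/mL exposed 15 min to graded inhibitor concentrations. 1 mM 4-nitrobenzaldehyde substrate with NAD+ then added, run as for the ALDH1A1 assay.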

[2] = target: T2, Aldehyde dehydrogenase, mitochondrial (Homo sapiens, UniProt P05091); assay: Inhibition of ALDH2 (unknown origin) assessed as NADH formation using acetaldehyde as substrate
T2 sequence (P05091 whole entry): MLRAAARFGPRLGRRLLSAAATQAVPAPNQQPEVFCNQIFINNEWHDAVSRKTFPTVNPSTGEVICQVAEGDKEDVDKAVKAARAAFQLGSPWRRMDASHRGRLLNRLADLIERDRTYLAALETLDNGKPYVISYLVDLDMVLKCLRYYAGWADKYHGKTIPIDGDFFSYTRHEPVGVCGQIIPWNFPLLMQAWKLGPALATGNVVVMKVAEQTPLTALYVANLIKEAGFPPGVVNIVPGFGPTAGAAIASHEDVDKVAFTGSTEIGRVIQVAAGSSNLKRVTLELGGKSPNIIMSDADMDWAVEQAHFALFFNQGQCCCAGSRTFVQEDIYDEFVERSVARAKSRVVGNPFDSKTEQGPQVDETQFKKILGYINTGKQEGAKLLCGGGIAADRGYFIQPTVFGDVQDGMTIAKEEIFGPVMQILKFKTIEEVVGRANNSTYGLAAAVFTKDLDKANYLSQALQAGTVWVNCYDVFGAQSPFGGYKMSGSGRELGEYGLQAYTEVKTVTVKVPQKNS
Procedure, shortened: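 Enzyme at 0.5 µg/mL preincubated 15 min with varied inhibitor concentrations. Reaction started with 2 mM acetaldehyde plus NAD+ in buffer, as for the ALDH1A1 assay.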

[3] = target: T3, Aldehyde dehydrogenase 1A1 (Homo sapiens, UniProt P00352); assay: Inhibition of ALDH1A1 (unknown origin) assessed as NADH formation using propionaldehyde as substrate
T3 sequence (P00352 whole entry): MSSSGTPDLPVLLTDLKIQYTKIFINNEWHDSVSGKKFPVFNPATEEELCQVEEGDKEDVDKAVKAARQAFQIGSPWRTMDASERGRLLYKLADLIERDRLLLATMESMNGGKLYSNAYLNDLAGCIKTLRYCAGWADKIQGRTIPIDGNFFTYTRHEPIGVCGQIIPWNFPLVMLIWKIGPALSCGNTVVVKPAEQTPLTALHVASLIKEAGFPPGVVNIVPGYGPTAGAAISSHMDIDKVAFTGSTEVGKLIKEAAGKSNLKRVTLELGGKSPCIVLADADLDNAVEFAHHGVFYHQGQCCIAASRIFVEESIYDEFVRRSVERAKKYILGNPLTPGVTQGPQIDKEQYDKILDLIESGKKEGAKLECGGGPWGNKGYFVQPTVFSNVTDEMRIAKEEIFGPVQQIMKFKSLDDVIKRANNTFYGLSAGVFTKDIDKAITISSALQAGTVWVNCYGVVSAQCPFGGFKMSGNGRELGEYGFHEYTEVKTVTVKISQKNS

HCT-116 [4] = assay: Antiproliferative activity against human HCT116 cells measured after 72 hrs by MTS assay; format: functional, cell-based; conditions: HCT-116, 72 h
Procedure, shortened: (§1)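 Cells seeded at 5,000 per well, left overnight at 37°C in 5% CO2, then exposed to a range of compound concentrations for 72 h. IC50 was fitted from dose-response curves, 3 independent experiments, reported as mean + SD.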

[5] = Toxicity in Swiss-Webster mouse assessed as body weight loss at 5 mg/kg/day, ip for 14 days; format: organism-based; conditions: in vivo, 336 h, time 14 day
Procedure, shortened: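 Swiss-Webster mice received 5 mg/kg/day i.p. once daily for 14 days. Body weight, behaviour and physical distress were monitored, with % weight change compared against DMSO vehicle controls.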

NCI-H929 = assay: Antiproliferative activity against human NCIH929 cells measured after 72 hrs by MTS assay; format: functional, cell-based; conditions: NCI-H929, 72 h; procedure, shortened: as §1
[6] = Antiproliferative activity against human MM.1R cells measured after 72 hrs by MTS assay; format: functional, cell-based; procedure, shortened: as §1
U-266 = assay: Antiproliferative activity against human U266 cells measured after 72 hrs by MTS assay; format: functional, cell-based; conditions: U-266, 72 h; procedure, shortened: as §1
MM1.S = assay: Antiproliferative activity against human MM.1S cells measured after 72 hrs by MTS assay; format: functional, cell-based; procedure, shortened: as §1
[7] = Antiproliferative activity against human 1205Lu cells measured after 72 hrs by MTS assay; format: functional, cell-based; procedure, shortened: as §1
RPMI-8226 = assay: Antiproliferative activity against human RPMI8226 cells measured after 72 hrs by MTS assay; format: functional, cell-based; conditions: RPMI-8226, 72 h; procedure, shortened: as §1
UACC-903 = assay: Antiproliferative activity against human UACC 903 cells measured after 72 hrs by MTS assay; format: functional, cell-based; conditions: UACC-903, 72 h; procedure, shortened: as §1
[8] = Cytotoxicity against human FF2441 cells measured after 72 hrs by MTS assay; format: cell-based; conditions: FF2441, 72 h; procedure, shortened: as §1
HT-29 = assay: Antiproliferative activity against human HT-29 cells measured after 72 hrs by MTS assay; format: functional, cell-based; conditions: HT-29, 72 h; procedure, shortened: as §1
HCT-116 [9] = assay: Induction of cell cycle arrest in human HCT-116 cells assessed as accumulation of cells at G2/M phase at 5 uM incubated for 24 hrs by PI staining based flow cytometry; format: functional
Procedure, shortened: (§2)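 HCT116 cells given 5 µM compound for 24 h, with or without 10 mM NAC. Cells were detached, PBS-washed, fixed in 70% ethanol and stained with propidium iodide. DNA content read by flow cytometry for cell-cycle distribution.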

HCT-116 [10] = assay: Induction of apoptosis in human HCT-116 cells at 5 uM incubated for 24 hrs by annexinV- and […] staining based flow cytometry; format: functional, cell-based
Procedure, shortened: (§3)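 HCT116 cells treated 24 h with 5 µM compound, with or without 10 mM NAC. Cells were detached, PBS-washed, stained with Annexin-V-PE and 7-AAD, and analysed by flow cytometry. Annexin-V/7-AAD double-positive cells were scored as late apoptotic, relative to DMSO control.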

HCT-116 [11] = assay: Induction of apoptosis in human HCT-116 cells at 5 uM incubated for 24 hrs in presence of NAC by annexinV- and […] staining based flow cytometry; format: functional, cell-based; procedure, shortened: as §3
HCT-116 [12] = assay: Induction of ROS production in human HCT-116 cells at 5 uM incubated for 24 hrs in presence of NAC by DCFDA staining based fluorescence microscopic analysis; format: functional, cell-based
HCT-116 [13] = assay: Induction of ROS production in human HCT-116 cells at 5 uM incubated for 24 hrs by DCFDA staining based fluorescence microscopic analysis; format: functional, cell-based
HCT-116 [14] = assay: Induction of cell cycle arrest in human HCT-116 cells assessed as accumulation of cells at G2/M phase at 5 uM incubated for 24 hrs in presence of NAC by PI staining based flow cytometry; format: functional; procedure, shortened: as §2
HCT-116 [15] = assay: Induction of lipid peroxidation in human HCT-116 cells at 5 uM incubated for 24 hrs in presence of NAC by TBARS assay; format: functional, cell-based
Procedure, shortened: (§4)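 HCT116 cells treated 24 h with 5 µM compound, with or without 10 mM NAC. Pellets were sonicated on ice in PBS and lipids hydrolysed with acetic acid/NaOH. Free MDA was reacted with TBA and read at 530 nm, compared with DMSO control.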

HCT-116 [16] = assay: Induction of lipid peroxidation in human HCT-116 cells at 5 uM incubated for 24 hrs by TBARS assay; format: functional, cell-based; procedure, shortened: as §4

| SMILES | IC50 [1] | IC50 [2] | IC50 [3] | other results |
| --- | --- | --- | --- | --- |
| N=C(N)[Se]Cc1ccc(CN2C(=O)C(=O)c3cc(Br)ccc32)cc1 | 344 nM |  |  |  |
| N=C(N)[Se]Cc1ccc(CN2C(=O)C(=O)c3cc(Br)cc(Br)c32)cc1 | 333 nM | 2010 nM | 397 nM |  |
| N=C(N)[Se]Cc1ccc(CN2C(=O)C(=O)c3cccc(Br)c32)cc1 | > 10000 nM |  |  |  |
| N=C(N)SCc1ccc(CN2C(=O)C(=O)c3cc(F)cc(Br)c32)cc1 | 219 nM |  |  |  |
| N=C(N)SCc1ccc(CN2C(=O)C(=O)c3ccccc32)cc1 | 4200 nM |  |  |  |
| N=C(N)[Se]Cc1ccc(CN2C(=O)C(=O)c3cc(Cl)cc(Cl)c32)cc1 | 327 nM |  |  |  |
| N=C(N)SCc1ccc(CN2C(=O)C(=O)c3cc(F)ccc32)cc1 | 2860 nM |  |  |  |
| N=C(N)SCc1ccc(CN2C(=O)C(=O)c3cc(Br)ccc32)cc1 | 4880 nM | > 10000 nM | 8520 nM |  |
| N=C(N)[Se]Cc1ccc(CN2C(=O)C(=O)c3cc(F)cc(Br)c32)cc1 | 368 nM | 1920 nM | 420 nM |  |
| Br.N=C(N)SCc1ccc(CN2C(=O)C(=O)c3cc(Cl)cc(Cl)c32)cc1 | 219 nM | 1640 nM | 279 nM | IC50 (HCT-116 [4]): 3200 nM; Activity [5]: 10%; IC50 (NCI-H929): 700 nM; IC50 [6]: 1600 nM; IC50 (U-266): 2700 nM; IC50 (MM1.S): 1600 nM; IC50 [7]: 2400 nM; IC50 (RPMI-8226): 1300 nM; IC50 (UACC-903): 3000 nM; IC50 [8]: 5400 nM; IC50 (HT-29): 2600 nM |
| N=C(N)SCc1ccc(CN2C(=O)C(=O)c3cc(Cl)ccc32)cc1 | 3070 nM |  |  |  |
| N=C(N)[Se]Cc1ccc(CN2C(=O)C(=O)c3cccc(C(F)(F)F)c32)cc1 | 251 nM | 3490 nM | 657 nM |  |
| N=C(N)[Se]Cc1ccc(CN2C(=O)C(=O)c3cc(F)ccc32)cc1 | 2360 nM |  |  |  |
| N=C(N)SCc1ccc(CN2C(=O)C(=O)c3cccc(Cl)c32)cc1 | 3590 nM | > 10000 nM | 177 nM |  |
| N=C(N)[Se]Cc1ccc(CN2C(=O)C(=O)c3cccc(F)c32)cc1 | 246 nM |  |  |  |
| N=C(N)[Se]Cc1ccc(CN2C(=O)C(=O)c3cc(Cl)ccc32)cc1 | 2770 nM |  |  |  |
| Br.N=C(N)SCc1ccc(CN2C(=O)C(=O)c3cc(C(F)(F)F)ccc32)cc1 | 360 nM | 2140 nM | 334 nM | IC50 (HCT-116 [4]): 5700 nM; Activity (HCT-116 [9]): Active; Activity [5]: 2%; IC50 (NCI-H929): 1500 nM; IC50 [6]: 1700 nM; Activity (HCT-116 [10]): Active; IC50 (U-266): 2600 nM; IC50 (MM1.S): 2200 nM; IC50 [7]: 5700 nM; Activity (HCT-116 [11]): inactive; Activity (HCT-116 [12]): inactive; Activity (HCT-116 [13]): Active; Activity (HCT-116 [14]): inactive; IC50 (RPMI-8226): 1600 nM; IC50 (UACC-903): 5700 nM; IC50 [8]: 20700 nM; Activity (HCT-116 [15]): inactive; Activity (HCT-116 [16]): Active; IC50 (HT-29): 4900 nM |
| N=C(N)[Se]Cc1ccc(CN2C(=O)C(=O)c3ccccc32)cc1 | 4010 nM |  |  |  |
| N=C(N)SCc1ccc(CN2C(=O)C(=O)c3cccc(F)c32)cc1 | 241 nM | > 10000 nM | 598 nM |  |
| N=C(N)SCc1ccc(CN2C(=O)C(=O)c3cccc(C(F)(F)F)c32)cc1 | 246 nM |  |  |  |
| N=C(N)[Se]Cc1ccc(CN2C(=O)C(=O)c3cccc(Cl)c32)cc1 | > 10000 nM | > 10000 nM | > 10000 nM |  |
| O=C1C(=O)N(Cc2ccccc2)c2ccccc21 |  |  |  | IC50 [7]: > 100000 nM; IC50 (UACC-903): > 100000 nM; IC50 [8]: > 100000 nM |
| N=C(N)SCc1ccc(CN2C(=O)C(=O)c3cccc(Br)c32)cc1 | 6320 nM |  |  |  |
| N=C(N)[Se]Cc1ccc(CN2C(=O)C(=O)c3cc(C(F)(F)F)ccc32)cc1 | 1520 nM |  |  |  |
